Converted amounts (≈) assume the structure as drawn.

Results on two compounds are retold here after ChEMBL document CHEMBL1122293, “Synthesis, evaluation of chemical reactivity, and murine antineoplastic activity of 2-hydroxy-5-(3,4-dichlorophenyl)-6,7-bis(hydroxymethyl)-2,3-dihydro-1H- pyrrolizine bis(2-propylcarbamate) and 2-acyloxy derivatives as potential water-soluble prodrugs” (J Med Chem, 1983).

For series [1], the system named is P388. As to the kind of experiment: Weight difference at 20 mg/kg (ip)against P388 Lymphocytic Leukemia in mice. The format is functional, Mus musculus. In short, it runs like this: (§1)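 Male CDF1 mice inoculated ip with P388 leukemia cells. Nine daily ip doses beginning 24 h later, as suspensions in Klucel or water. Acute toxicity evaluated day 5. Weight difference reported as treated minus control (g).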

In series [2] the test system is P388. As to the kind of experiment: Log of the tumor cell population at the end of treatment at 25 mg/kg (ip) against P388 Lymphocytic Leukemia in mice. The format is functional, Mus musculus.
The test system of series [3] is P388. As to the kind of experiment: Log of the tumor cell population at the end of treatment at 20 mg/kg (ip) against P388 Lymphocytic Leukemia in mice. The format is functional, Mus musculus.
Series [4] has as its system P388. Nature of the series: Median survival time of test animals compared to controls at 6.25 mg/kg (ip) against P388 Lymphocytic Leukemia in mice. The format is functional, Mus musculus. In a few lines:
(§2)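 P388 leukemia cells were inoculated ip into male CDF1 mice. Treatment began 24 h later, given ip as five daily doses, either as a Klucel (hydroxypropylcellulose) suspension or as an aqueous solution. Acute toxicity was assessed on day 5 and results were read on day 30. The value is median survival of treated versus control mice, as % T/C.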

The subject of series [5] is P388. As to the kind of experiment: Log of the tumor cell population at the end of treatment at 40 mg/kg (ip) against P388 Lymphocytic Leukemia in mice. The format is functional, Mus musculus.
The test system of series [6] is P388. As to the kind of experiment: Median survival time of test animals compared to controls at 50 mg/kg (ip) against P388 Lymphocytic Leukemia in mice. The format is functional, Mus musculus. In a few lines:
as §2

The subject of series [7] is P388. As to the kind of experiment: Median survival time of test animals compared to controls at 100 mg/kg (ip) against P388 Lymphocytic Leukemia in mice. The series is classed as functional, Mus musculus. In short, it runs like this:
as §2

Series [8] has as its system P388. Nature of the series: Median survival time of test animals compared to controls at 10 mg/kg (ip) against P388 Lymphocytic Leukemia in mice. The format is functional, Mus musculus. In short, it runs like this:
(§3)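 P388 leukemia cells were given ip to male CDF1 mice. Dosing started 24 h later: nine daily ip doses given as suspensions in Klucel (hydroxypropylcellulose) or in water. Toxicity day was day 5 and evaluation was on day 30. The value is % T/C of median survival time against untreated controls, with a parallel positive-control arm.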

The test system of series [9] is P388. Nature of the series: Median survival time of test animals compared to controls at 25 mg/kg (ip) against P388 Lymphocytic Leukemia in mice. The series is classed as functional, Mus musculus. In a few lines:
as §2

The subject of series [10] is P388. As to the kind of experiment: Median survival time of test animals compared to controls at 40 mg/kg (ip) against P388 Lymphocytic Leukemia in mice. The series is classed as functional, Mus musculus. In a few lines:
as §3

The test system of series [11] is P388. As to the kind of experiment: Weight difference at 80 mg/kg (ip)against P388 Lymphocytic Leukemia in mice. The format is functional, Mus musculus. In a few lines: as §1
The subject of series [12] is P388. As to the kind of experiment: Weight difference at 6.25 mg/kg (ip)against P388 Lymphocytic Leukemia in mice. The format is functional, Mus musculus. In a few lines: (§4)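 Male CDF1 mice given 6×10^6 leukemia cells ip. Five daily ip doses beginning 24 h later, as Klucel suspension or aqueous solution. Acute toxicity on day 5; survival assessed on day 30. Weight difference reported as treated minus control (g).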

Series [13] deals with P388. As to the kind of experiment: Weight difference at 12.5 mg/kg (ip)against P388 Lymphocytic Leukemia in mice. The format is functional, Mus musculus. In a few lines: (§5)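 P388 leukemia cells inoculated ip into male CDF1 mice; ip treatment started 24 h later, five daily doses, as Klucel (hydroxypropylcellulose) suspension or aqueous solution. Acute toxicity on day 5. Day-30 median survival of treated versus control mice expressed as % T/C. Weight difference is treated minus control, in grams.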

Series [14] deals with P388. Nature of the series: Weight difference at 50 mg/kg (ip)against P388 Lymphocytic Leukemia in mice. The format is functional, Mus musculus. In short, it runs like this:
as §4

Series [15] deals with P388. Nature of the series: Weight difference at 40 mg/kg (ip)against P388 Lymphocytic Leukemia in mice. The format is functional, Mus musculus. In a few lines: as §1
The test system of series [16] is P388. Nature of the series: Weight difference at 2.5 mg/kg (ip)against P388 Lymphocytic Leukemia in mice. The series is classed as functional, Mus musculus. In a few lines: as §1
In series [17] the test system is P388. As to the kind of experiment: Log of the tumor cell population at the end of treatment at 5 mg/kg (ip) against P388 Lymphocytic Leukemia in mice. The format is functional, Mus musculus.
Series [18] has as its system P388. Nature of the series: Median survival time of test animals compared to controls at 5 mg/kg (ip) against P388 Lymphocytic Leukemia in mice. The format is functional, Mus musculus. In short, it runs like this: as §3
In series [19] the test system is P388. As to the kind of experiment: Weight difference at 5 mg/kg (ip)against P388 Lymphocytic Leukemia in mice. The format is functional, Mus musculus. In short, it runs like this:
as §1

The subject of series [20] is P388. As to the kind of experiment: Weight difference at 25 mg/kg (ip)against P388 Lymphocytic Leukemia in mice. The format is functional, Mus musculus. In short, it runs like this: as §4
In series [21] the test system is P388. As to the kind of experiment: Log of the tumor cell population at the end of treatment at 80 mg/kg (ip) against P388 Lymphocytic Leukemia in mice. The format is functional, Mus musculus.
The nature of series [22]: Water solubility of the compound. The series is classed as ADME. As to conditions: read-out: S. In a few lines: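 Excess bis(carbamate) (30-60 mg) in 2 mL distilled water, vortexed 10 min, filtered through Teflon wool and diluted. UV absorbance read at 291 nm. Concentration from a linear Beer's law calibration made with a salt standard (r = 0.998).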
In series [23] the test system is P388. As to the kind of experiment: Log of the tumor cell population at the end of treatment at 100 mg/kg (ip) against P388 Lymphocytic Leukemia in mice. The format is functional, Mus musculus.
The subject of series [24] is P388. As to the kind of experiment: Log of the tumor cell population at the end of treatment at 50 mg/kg (ip) against P388 Lymphocytic Leukemia in mice. The series is classed as functional, Mus musculus.
Series [25] relates to P388. As to the kind of experiment: Median survival time of test animals compared to controls at 12.5 mg/kg (ip) against P388 Lymphocytic Leukemia in mice. The format is functional, Mus musculus. In a few lines:
as §5

The subject of series [26] is P388. As to the kind of experiment: Log of the tumor cell population at the end of treatment at 10 mg/kg (ip) against P388 Lymphocytic Leukemia in mice. The series is classed as functional, Mus musculus.
Series [27] concerns P388. As to the kind of experiment: Median survival time of test animals compared to controls at 2.5 mg/kg (ip) against P388 Lymphocytic Leukemia in mice. The series is classed as functional, Mus musculus. In a few lines: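 P388 leukemia cells given ip to male CDF1 mice; ip dosing began 24 h later, nine daily doses, as suspensions in Klucel (hydroxypropylcellulose) or water. Acute toxicity checked on day 5. Survival read on day 30 as median survival time of treated versus control mice (% T/C). Weight difference is treated minus control, in grams.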

The test system of series [28] is P388. Nature of the series: Log of the tumor cell population at the end of treatment at 6.25 mg/kg (ip) against P388 Lymphocytic Leukemia in mice. The series is classed as functional, Mus musculus.
In series [29] the test system is P388. As to the kind of experiment: Weight difference at 10 mg/kg (ip)against P388 Lymphocytic Leukemia in mice. The format is functional, Mus musculus. In a few lines:
as §1

Series [30] relates to P388. Nature of the series: Weight difference at 100 mg/kg (ip)against P388 Lymphocytic Leukemia in mice. The format is functional, Mus musculus. In a few lines:
as §4

The nature of series [31]: Half life was determined.
In series [32] the test system is P388. As to the kind of experiment: Log of the tumor cell population at the end of treatment at 12.5 mg/kg (ip) against P388 Lymphocytic Leukemia in mice. The series is classed as functional, Mus musculus.
Series [33] relates to P388. Nature of the series: Median survival time of test animals compared to controls at 20 mg/kg (ip) against P388 Lymphocytic Leukemia in mice. The series is classed as functional, Mus musculus. In a few lines:
as §3

Series [34] deals with P388. As to the kind of experiment: Median survival time of test animals compared to controls at 80 mg/kg (ip) against P388 Lymphocytic Leukemia in mice. The format is functional, Mus musculus. In a few lines:
as §3

Turning to `CC(C)NC(=O)OCc1c(COC(=O)NC(C)C)c(-c2ccc(Cl)c(Cl)c2)n2c1CCC2`, the Weight change in series [1] was -1.8 g; in series [11] it was -4 g; in series [12] it was -2.8 g; in [13], -3.4 g; in series [14], -5.3 g; in series [15], -2.6 g. The Weight change is reported as -0.5 g in [16]; -0.8 g in series [19]; -3.9 g in series [20]; -0.7 g in series [29]; -5.6 g in [30]. The Log cell kill in series [2] is 3.16; in [3], -1.41; in series [5], -1.25; in series [17] it was -1.63; in series [21], -1.64; in [23] it was -1.4. Moreover, the Log cell kill is on record as 5.25 in series [24]; -1.44 in [26]; -1.52 in [27]; 2.01 in series [28]; 1.7 in series [32]. Also, the T/C in [4] is 164%; in series [6], 205%; in series [7], 110%; in series [8], 141%; in series [9], 179%; in series [10], 155%. For the same compound, the T/C in series [18] came out at 127%; in [25], 160%; in [27] it was 135%; in [33], 144%; in series [34], 126%. Besides, in series [22], the solubility is 0.00126 mM (≈ 0.608 µg/mL). Moreover, the half-life in series [31] amounted to 13 min.

As to `CC(C)NC(=O)OCc1c(COC(=O)NC(C)C)c(-c2ccc(Cl)c(Cl)c2)n2c1CC(OC(=O)CCC(=O)[O-])C2.[K+]` (configuration not stated), the solubility in series [22] was 38.8 mM. The compound also gave a half-life in series [31] of 92 min.
